In article PMC3549632 (Biochemistry, 2012):
Read-outs that look alike come from different tables or passages of the source.

Key:
SULT1A1 [1] = biological target: T1, SULT1A1 (Homo sapiens, UniProt P50225); experiment: Presteady state; format: binding; details: for koff: pH 7.4, 25 °C
SULT1A1 [2] = biological target: T1, SULT1A1; format: binding
How it was run: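 Purified tag-cleaved human SULT1A1 in 5.0 mM MgCl2, 25 mM potassium phosphate pH 7.4, 0 or 125 μM PAP, 25 ± 2 °C. Ligand titrated from ethanol:water (1:1), final ethanol <0.5%. Intrinsic fluorescence quenching read at λex 290 nm. Triplicate titrations averaged, ΔI/ΔImax vs total ligand least-squares fit with a quadratic single-site-per-monomer model, giving apparent […].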

SULT1A1 [3] = biological target: T1, SULT1A1; experiment: SULT1A1 intrinsic hydrolysis of PAPS; format: biochemical; details: saturating 35S-PAPS (7.0 μM), MgCl2 5.0 mM, KPO4 25 mM, pH 7.4, 25 °C
[4] = pH 7.4, enzyme species PAPS·E (saturating PAPS)

T1 sequence (P50225 whole entry): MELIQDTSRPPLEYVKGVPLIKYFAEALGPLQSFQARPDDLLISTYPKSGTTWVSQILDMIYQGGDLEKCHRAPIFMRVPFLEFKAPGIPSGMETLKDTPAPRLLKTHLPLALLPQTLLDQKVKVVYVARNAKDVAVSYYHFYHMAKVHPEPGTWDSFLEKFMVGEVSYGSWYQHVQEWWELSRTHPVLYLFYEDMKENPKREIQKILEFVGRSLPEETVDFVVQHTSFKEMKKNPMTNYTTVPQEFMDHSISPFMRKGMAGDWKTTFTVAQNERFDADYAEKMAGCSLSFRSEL

fold decrease in apparent on-rate constant at saturating PAPS (SULT1A1 [1]; E vs PAPS·E) [fold] | Kd (SULT1A1 [1]; Kd (koff/kon), enzyme species E, calculated from rate constants) [nM] | effect of PAPS on off-rate constant (SULT1A1 [1]; saturating PAPS) | Kd (SULT1A1 [2]; Kd, enzyme species E (zero PAP, open form), pH 7.4, 25 °C) [nM] | Kd (SULT1A1 [2]; Kd, enzyme species PAP·E (saturating PAP, 125 μM; closed form), pH 7.4, 25 °C) [nM] | kcat (app) for SULT1A1 hydrolysis of PAPS (SULT1A1 [3]) [s⁻¹] | SMILES | koff (SULT1A1 [1]; pH 7.4, enzyme species E) [s⁻¹] | koff (SULT1A1 [1]; [4]) [s⁻¹] | Kd (SULT1A1 [1]) [nM] | effect of PAPS on binding on- and off-rate constants (SULT1A1 [1]; saturating PAPS) | Kd (SULT1A1 [2]) [nM]
26 | 270 | not affected | 280 | 6900 ± 900 | – | C[C@]12CC[C@@H]3c4ccc(O)cc4C[C@@H](CCCCCCCCC[S+]([O-])CCCC(F)(F)C(F)(F)F)[C@H]3[C@@H]1CC[C@@H]2O (stereo partly drawn) [fulvestrant, (7R,8R,9S,13S,14S,17S)-13-methyl-7-[9-(4,4,5,5,5-pentafluoropentyl-sulfinyl)nonyl]-6,7,8,9,11,12,14,15,16,17,-decahydrocyclopenta[α]phenanthrene-3,17-diol] | 1.8 | 1.7 | – | – | –
– | – | – | – | – | – | C[C@]12CC[C@@H]3c4ccc(O)cc4CC[C@H]3[C@@H]1CC[C@@H]2O [E2, estradiol] | 1.6 | 1.9 | 1300 | not significantly affected | 1700
– | – | – | – | – | 0.000767 | Nc1ncnc2c1ncn2[C@@H]1O[C@H](COP(=O)(O)OS(=O)(=O)O)[C@@H](OP(=O)(O)O)[C@H]1O [PAPS, 3′-phosphoadenosine 5′-phosphosulfate] | – | – | – | – | –
